Measurements taken from PubChem BioAssay.
Results filed as inconclusive are left out.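 The calls were made as follows, unless noted: active = viability at or below 27.92% in each of two runs, the all-compound median minus 4 SD; inconclusive = no clear call, values can overlap the other calls; inactive = the rest.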

What was measured:
[1] = S. cerevisiae growth inhibition in permissive medium (OD615), pilot counter-assay for S. cerevisiae lifespan shortening project, permissive growth control (AID 705;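 active = growth inhibition above 25% in both replicates, a cutoff set 3 SD above the mean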); conditions: OD615, 24 h, at 10 µM, hits give high values
Summary of the method: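 assay system = Saccharomyces cerevisiae strain carrying genetically modified DeaD replicative-lifespan system | medium = SC raffinose/galactose permissive medium | dosing = 10 µM single dose, 0.25% DMSO | schedule = 24 h compound exposure at 30 °C after 4 h pre-growth | measured by = OD at 615 nm | read-out basis = growth inhibition from lowered OD615 after 24 h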

[2] = S. cerevisiae growth inhibition in restrictive medium, OD615, pilot screen, restrictive growth control, yeast lifespan reduction project (AID 706;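 active = growth inhibition above a set limit, 3 SD over mean compound inhibition, in both replicates, cut at about 43% in these data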;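 also: modified DeaD lifespan yeast strain shifted to restrictive glucose medium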); conditions: OD615, 48 h, at 10 µM, hits give high values
Summary of the method: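 Buffer or medium: CSMM-D glucose medium. Material: genetically modified Saccharomyces cerevisiae, DeaD replicative lifespan assay strain. Times: 48 h compound exposure at 30 °C. Measured by: optical density at 615 nm.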

[3] = doxorubicin toxicity protection in MRP-1 cells – H69AR cells, CellTiter-Glo, duplicate, MRP-1 activator project, pilot screen (AID 807;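 active = viability increase at or above a cutoff of the median across tested compounds plus 3 SD, cut at about 8.5% in these data, passing the limit was not always enough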;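 also: compound pretreatment 18-22 h then 72 h combined with doxorubicin; 0% = doxorubicin alone and 100% = vehicle without doxorubicin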); conditions: H69AR viability with doxorubicin, CellTiter-Glo luminescence; at 10 µM; hits give high values
[4] = viability of HCT116 without oncogenic beta-catenin – human colon tumor cells, pilot screen (AID 823;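 active = cell viability at or below a set limit in both duplicate runs, the limit being the all-compound median minus 4 SD, cut at about 23% in these data, passing the limit was not always enough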;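 also: 0% = wells killed by 20 µM Hyamine and 100% = untreated DMSO cell wells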); conditions: HCT116 beta-catenin knockout viability, CellTiter-Glo, 60 h; at 10 µM; hits give low values
[5] = viability of PTEN-null HCT116 cells – cell-based, HCT116 clonal line, CellTiter-Glo, pilot screen (AID 824); conditions: HCT116 PTEN-deleted viability, 60 h, at 10 µM, hits give low values;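 also: 0% = 20 µM Hyamine control and 100% = vehicle cell control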
[6] = RAM pathway blockade in budding yeast – dse1pr::URA3 reporter, 5-FOA selection, pilot screen (AID 869;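 active = inhibition over a set limit, the all-compound mean plus 3 SD, in both replicate runs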;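 also: 0% = DMSO wells with no growth and 100% = 10 µM 1-NA-PP1 with full growth; RAM network block rescues cells from 5-FOA so hits raise OD615 growth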); conditions: S. cerevisiae dse1pr::URA3 5-FOA growth, OD615, 2 d; at 10 µM; hits give high values; strain carries analog-sensitive mutant Cbk1 kinase
[7] = RAM signaling pathway blockade in yeast – S. cerevisiae, Pdr1DBD-CYC8 efflux-inhibited sensitized strain, primary screen (AID 1298;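 active = RAM network inhibition above 8.4% in each of two replicates, 3 SD over the compound average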;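 also: 0% = DMSO untreated cells without growth and 100% = 10 µM 1-NA-PP1 full growth; higher means more yeast growth rescued from 5-FOA killing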); conditions: S. cerevisiae cbk1-as DSE1-URA3 strain, 5-FOA growth OD615, 2 d; at 50 µM; hits give high values

CC(C)N1CC(O)=C(c2ccccc2)C1=N
inactive: growth inhibition [1] 2.25% | growth inhibition [2] -15.7% | viability increase [3] -0.1% | viability [4] 96.5% | viability [5] 97.2% | inhibition [6] 0.86% | RAM network inhibition [7] 4.5%

CC(=O)Nc1ccc(-c2cc(NC(C)=O)n(-c3ccccc3)n2)cc1
inactive: growth inhibition [1] 2.46% | growth inhibition [2] -0.26% | viability increase [3] -1.76% | viability [4] 104% | viability [5] 91.7% | inhibition [6] 0.97% | RAM network inhibition [7] 3.1%

Cc1ccc(OCC(O)CN2CCN(CC(O)COc3ccc(C)cc3Cl)CC2)c(Cl)c1 (stereo unspecified)
inactive: growth inhibition [1] -5.18% | growth inhibition [2] -17.4% | viability increase [3] -4.02% | viability [4] 77.7% | viability [5] 81.8% | inhibition [6] 2.03% | RAM network inhibition [7] 2.76%

O=C(NC1CCCCCC1)C1CCN(C(=O)Cc2ccccc2)CC1
inactive: growth inhibition [1] -11.1% | growth inhibition [2] -9.52% | viability increase [3] -1.12% | viability [4] 101% | viability [5] 94.3% | inhibition [6] 0.785% | RAM network inhibition [7] 3.07%

CN(c1nnc(N)s1)C1CCCCC1
inactive: growth inhibition [1] 1.35% | growth inhibition [2] 14% | viability increase [3] -1.87% | viability [4] 104% | viability [5] 98.7% | inhibition [6] 2.38% | RAM network inhibition [7] 3.49%

CC(=O)c1sc2ccccc2c1OC(=O)c1ccco1
inactive: growth inhibition [1] -9.99% | growth inhibition [2] -11.4% | viability increase [3] -4.46% | viability [4] 83% | viability [5] 85.3% | inhibition [6] 0.39% | RAM network inhibition [7] 1.97%

Cc1cccc(-n2c(Cc3cc(=O)[nH]c(=O)[nH]3)nnc2SCC(=O)NCC2CCCO2)c1 (stereo unspecified)
inactive: growth inhibition [1] -2.17% | growth inhibition [2] -13.5% | viability increase [3] -2.52% | viability [4] 93.5% | viability [5] 92.3% | inhibition [6] 0.535% | RAM network inhibition [7] -1.56%

COc1ccc(OC)c(Nc2cc(C)nc3nc(C)nn23)c1
inactive: growth inhibition [1] 0.505% | growth inhibition [2] -0.375% | viability increase [3] -5.35% | viability [4] 65.5% | viability [5] 57.4% | inhibition [6] 1.67% | RAM network inhibition [7] 5.24%

COC(=O)c1sc2nc3c(cc2c1N)COC(C)(C)C3
inactive: growth inhibition [1] -6.75% | growth inhibition [2] -7.37% | viability increase [3] -1.54% | viability [4] 101% | viability [5] 94.1% | inhibition [6] 1.19% | RAM network inhibition [7] 3.17%

COc1ccc(C)cc1NC(=O)Cn1cnc2sc(C)c(S(=O)(=O)N3CCOCC3)c2c1=O
inactive: growth inhibition [1] 4.46% | growth inhibition [2] 4.67% | viability increase [3] -1.23% | viability [4] 102% | viability [5] 99.3% | inhibition [6] 2.75% | RAM network inhibition [7] 9.74%

COc1ccc(NC(=O)C2CCCNC2)cc1OCC(C)C (stereo unspecified)
inactive: growth inhibition [1] -15.2% | growth inhibition [2] -19.2% | viability increase [3] -1.5% | viability [4] 98.4% | viability [5] 97% | inhibition [6] 1.75% | RAM network inhibition [7] 2.92%

COc1ccc(S(=O)(=O)Cc2ccc(C(=O)NCc3ccco3)o2)cc1
inactive: growth inhibition [1] -3.02% | growth inhibition [2] -11.6% | viability increase [3] -4.28% | viability [4] 104% | viability [5] 97.4% | inhibition [6] 0.88% | RAM network inhibition [7] 0.47%

O=C(Cn1nc(Cc2cccnc2)c2ccccc2c1=O)N1CCN(C(=O)c2ccco2)CC1
inactive: growth inhibition [1] 4.07% | growth inhibition [2] 0.805% | viability increase [3] -0.74% | viability [4] 104% | viability [5] 104% | inhibition [6] 0.64% | RAM network inhibition [7] 2.7%

CCOC(=O)N1CCN(C(=O)c2cc3cc(Br)ccc3oc2=O)CC1
inactive: growth inhibition [1] -3.99% | growth inhibition [2] -17.6% | viability increase [3] -3.3% | viability [4] 94.9% | viability [5] 89.7% | inhibition [6] 0.665% | RAM network inhibition [7] -1.94%

CC(C)(C)NC(=O)c1ccc(NC(=O)C2COc3ccccc3O2)cc1 (stereo unspecified)
inactive: growth inhibition [1] -6.05% | growth inhibition [2] -6.04% | viability increase [3] -0.73% | viability [4] 99.3% | viability [5] 96.4% | inhibition [6] 1.9% | RAM network inhibition [7] -0.88%

CCOC(=O)COc1cc2c(C(=O)OCC)c(C)oc2cc1Br
inactive: growth inhibition [1] -10% | growth inhibition [2] -2.66% | viability increase [3] -2.07% | viability [4] 89.3% | viability [5] 89.8% | inhibition [6] 1.04% | RAM network inhibition [7] 12.8%

O=C(COc1cccc2ccccc12)N1CCN(c2ccccc2)CC1
inactive: growth inhibition [1] -6.48% | growth inhibition [2] -22% | viability increase [3] 1.21% | viability [4] 90.8% | viability [5] 89% | inhibition [6] 2.06% | RAM network inhibition [7] 11.7%

O/N=C(/Cc1ccccn1)c1ccccc1
inactive: growth inhibition [1] -1.64% | growth inhibition [2] 7.06% | viability increase [3] -1.19% | viability [4] 101% | viability [5] 101% | inhibition [6] 1.97% | RAM network inhibition [7] 0.22%
